# In the library only some 1.6% were active in any assay of this set; here they are far more common.
# proCasp7 act = procaspase-7 activators, primary screen, counter-screen for procaspase-3 activator project, biochemical, absorbance, HTS, human | Caspase-7 (Homo sapiens), P55210 | recombinant procaspase-7, Ac-DEVD-pNA absorbance 405 nm; D23A/D198A/D206A triple mutant, cannot self-cleave; scale: DMSO 0, 5 µM enzyme 100 | activation, % at 8.5 µM | actives 0.093% (n = 330,000);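 active = percent activation above the screen-wide mean plus 3 SD, cut at about 25% in these data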
#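 System: Uncleavable procaspase-7 mutant enzyme; Amount: 2 µM procaspase-7 mutant as dispensed; Schedule: 1 h compound preincubation, 2 h substrate cleavage, 25 °C; Measured by: 405 nm absorbance of p-nitroaniline; Evaluation: percent activation from buffer-corrected 0–120 min absorbance change; Control set: low DMSO alone, high DMSO plus 5 µM PC-7.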
# proCasp3 act = activators of human procaspase-3 D3A mutant, primary screen, biochemical, absorbance, PC-3 D3A mutant, single concentration. Caspase-3 (Homo sapiens), P42574. recombinant procaspase-3 D3A, Ac-DEVD-pNA absorbance 405 nm. actives 0.11% (n = 330,000). activation, % at 8.5 µM;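 active = activation above the mean of all tested compounds plus 3 SD, cut at about 21% in these data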;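 also: 0% = DMSO alone and 100% = DMSO wells spiked with extra 5 µM PC-3 D3A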
#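 Evaluation: percent activation relative to control range; Material: Procaspase-3 D3A mutant, all three cleavage aspartates alanine; Compound: single dose, 8.5 µM nominal compound, 0.8% DMSO; Replication: one well per compound; Signal: absorbance at 405 nm, 0 and 120 min; Schedule: 1 h preincubation plus 2 h reaction at 25 °C.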
# sPLA2-III inh = human group III sPLA2 inhibitors, primary screen, biochemical, QFRET, BODIPY PC-A2 liposome substrate. Group 3 secretory phospholipase A2 (Homo sapiens), Q9NZ20. QFRET BODIPY PC-A2 liposome hydrolysis, fluorescence. inhibition, % at 12.2 µM. actives 0.56% (n = 370,000);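 active = inhibition above mean plus 3 SD of compounds lying within the high and low control bounds, cut at about 19% in these data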;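 also: 0% = median of test compound wells and 100% = no enzyme DMSO wells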
# PLCg1 inh = PLC-gamma1 enzyme inhibitors, primary screen, biochemical, fluorescence, purified enzyme. 1-phosphatidylinositol 4,5-bisphosphate phosphodiesterase gamma-1 (Homo sapiens), P19174. fluorogenic substrate. inhibition, % at 12.2 µM. actives 0.84% (n = 370,000); in the data active = inhibition above about 9.5%
# PLC-beta3 inh = human PLC-beta3 inhibitors, primary screen, biochemical, fluorescence; 1-phosphatidylinositol 4,5-bisphosphate phosphodiesterase beta-3 (Homo sapiens), Q01970; Purified PLC-beta3, fluorogenic substrate; inhibition, % at 12.2 µM; actives 0.18% (n = 370,000); in the data active = inhibition above about 11%;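 also: 0% = median of compound wells on plate and 100% = full blocker control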
# hGIII sPLA2 conf = human group III sPLA2 inhibitors, confirmation, biochemical, QFRET, triplicate; shares compounds with sPLA2-III inh; recombinant hGIII-sPLA2, BODIPY PC-A2 QFRET fluorescence; inhibition, % at 12.2 µM; actives 34% (n = 2,000);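 active = mean inhibition across triplicates above the hit cutoff set in the earlier primary screen, cut at about 19% in these data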;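 also: 0% = enzyme with DMSO and 100% = DMSO wells lacking enzyme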
# 535nm interf = 535nm fluorescence optical interference, confirmation, artefact control for HGIII-sPLA2 inhibitor project, biochemical, QFRET; shares compounds with sPLA2-III inh; inhibition, % at 12.2 µM; BODIPY FL product fluorescence interference; actives 8.5% (n = 2,000); AID 743282, 2014;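 active = average inhibition above the solvent-only control mean plus 3 SD, cut at about 6% in these data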;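 also: 0% = DMSO with substrate plus product and 100% = DMSO with substrate alone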
# BODIPY interf DR = 535nm fluorescence optical interference, dose response, artefact control for HGIII-sPLA2 inhibitor project, biochemical, QFRET. 240 tested, under 10 active. BODIPY FL product fluorescence interference, cell-free. AID 743455, 2014. shares compounds with sPLA2-III inh. IC50, µM;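 active = IC50 at or below 10 µM; inactive = IC50 above 10 µM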
# * marks the source's active call; other numbers are inactive results; . = not tested or not shown.
SMILES,proCasp7 act,proCasp3 act,sPLA2-III inh,PLCg1 inh,PLC-beta3 inh,hGIII sPLA2 conf,535nm interf,others
O=C(CSCc1ccccc1)NNC(=S)Nc1cccc(Cl)c1Cl,-4,-2,38*,-1,-1,35*,3,BODIPY interf DR=>122
COc1ccccc1NC(=O)N(C)C[C@H]1OCc2cnnn2CCCC(=O)N([C@H](C)CO)C[C@H]1C,.,.,5,-6,-1,.,.,
CCCN1CCC(=O)N([C@H](CSc2ccccc2)CC(C)C)CC1,6,1,5,5,6,.,.,
CCSC1=NC(=O)/C(=C2/C=Cc3ccccc3N2CC)S1,-20,-10,21*,5,3,46*,9.6*,
CCCCn1c(S(=O)(=O)O)nc2ccccc21,-1,-4,1,-1,-3,.,.,
O=S1(=O)CCS(=O)(=O)C1c1ccccc1,-5,-16,20*,9,-5,-2,-5,
COc1ccc(CN(C)CC(=O)Nc2ccccc2C(F)(F)F)c(OC)c1,-6,-3,7,0,0,.,.,
O=c1oc(-c2ccc(Cl)c(Cl)c2)nn1-c1ccc(C(F)(F)F)cn1,-2,-15,30*,0,-10,23*,7.8*,
CC1CCN(CCc2nc3cc(NC(=O)COc4ccc([N+](=O)[O-])cc4)ccc3n2C)CC1,11,3,5,3,-6,.,.,
O=C(c1ccc2c(=O)n3c(nc2c1)CCCCC3)N1CCc2ccccc21,3,5,-8,-1,-5,.,.,
Cc1cc(N2CCCC2)ccc1NC(=O)COc1cccc(C(F)(F)F)c1,-7,-5,22*,2,-8,35*,3,BODIPY interf DR=>122
c1ccc(Cn2c(SC3CCCCC3)nnc2-c2cccnc2)cc1,.,.,2,0,-1,.,.,
CCN(CCCCCN(C)C)Cc1cc2ccccc2o1,7,-7,21*,5,2,-2,-19,
O=C(NCCCN1CCCC1=O)c1ccc(CNS(=O)(=O)c2ccc(F)cc2)cc1,12,1,72*,7,9,-1,-10,
CC(C)(C)C(=O)NC(=S)Nc1sc2c(c1C#N)CCCCC2,-6,-2,22*,0,-4,17,4,
Cc1ccc(S(=O)(=O)N2CCOCC2)cc1-c1n[nH]c(=S)n1-c1ccccc1,-10,0,23*,5,-6,11,-1,
COc1c(O)c(O)c2oc(-c3ccccc3)cc(=O)c2c1OC,-25,-11,32*,6,-3,13,-11,
O=C(COc1ccc(Br)cc1)NNC(=S)NC(=O)c1ccccc1[N+](=O)[O-],2,0,23*,-6,-4,43*,-15,
CCc1nc(SCC(=O)Nc2ccc(N(C)C)cc2)c2ccccc2n1,-10,5,22*,0,-9,23*,-1,
CC1Cc2[nH]c(=S)[nH]c(=O)c2C(C)O1 (stereo unspecified),.,.,6,8,-4,.,.,
NC(=Nc1nc(-c2ccccn2)cc2ccccc12)c1ccccn1,.,.,21*,-4,-3,-3,-12,
COc1ccc(C(C(=O)NC2CCCCC2)N(C(=O)c2sc(C)nc2C)c2ccccc2)cc1 (stereo unspecified),2,2,-4,1,1,.,.,
CN(C)c1ccc(NC(=O)/C=C/c2c(Cl)cccc2Cl)cc1,-6,-1,31*,2,0,18,8.4*,
CC1(C(=O)Nc2cccc(Oc3ccccc3)c2)CCN1C1Cc2ccccc2C1 (stereo unspecified),.,.,-7,0,-4,.,.,
FC(F)(F)c1cnc(NNC(=S)Nc2cccnc2)c(Cl)c1,-13,-13,20*,-6,-4,33*,1,BODIPY interf DR=>122
